Screening data from PubChem.
Rows were chosen to be rich in hits. Some 1.8% of all compounds tested hit in one or more screens of this group.
M5 ag – CHRM5 agonism in calcium assay; hit rate 0.19% among 360,000; AID 624037; activation, % at 3 µM; CHO-K1 hM5 cells, Fluo-8 calcium fluorescence; 0% DMSO wells, 100% maximal acetylcholine response;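 active = activation above the run's mean over test compounds plus 3 SD, cut at about 23% in these data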;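 also: signal is peak over basal fluorescence ratio across the kinetic read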
M5 antag – antagonists of human muscarinic M5 receptor (CHRM5); P08912; CHO-hM5 cells, Fluo-8 calcium fluorescence, ACh EC80; inhibition, % at 3 µM; hit rate 0.59% among 360,000; AID 624040;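 active = inhibition above a per-plate cutoff, the mean of that plate's test compounds plus 3 SD, cut at about 27% in these data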;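 also: 0% = acetylcholine EC80 with DMSO and 100% = DMSO without agonist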
CHRM4 PAM – potentiates acetylcholine response at human M4 receptor; hit rate 0.4% among 360,000; P08173; activation, % at 3 µM; CHO-K1 hM4/Gqi5, Fluo-8 calcium fluorescence, ACh EC20; 0% = ACh EC20, 100% = maximal ACh;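 active = activation above its plate's cutoff, the mean activation of sample wells plus 3 SD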
Target sequence (P08173 whole entry, looked up): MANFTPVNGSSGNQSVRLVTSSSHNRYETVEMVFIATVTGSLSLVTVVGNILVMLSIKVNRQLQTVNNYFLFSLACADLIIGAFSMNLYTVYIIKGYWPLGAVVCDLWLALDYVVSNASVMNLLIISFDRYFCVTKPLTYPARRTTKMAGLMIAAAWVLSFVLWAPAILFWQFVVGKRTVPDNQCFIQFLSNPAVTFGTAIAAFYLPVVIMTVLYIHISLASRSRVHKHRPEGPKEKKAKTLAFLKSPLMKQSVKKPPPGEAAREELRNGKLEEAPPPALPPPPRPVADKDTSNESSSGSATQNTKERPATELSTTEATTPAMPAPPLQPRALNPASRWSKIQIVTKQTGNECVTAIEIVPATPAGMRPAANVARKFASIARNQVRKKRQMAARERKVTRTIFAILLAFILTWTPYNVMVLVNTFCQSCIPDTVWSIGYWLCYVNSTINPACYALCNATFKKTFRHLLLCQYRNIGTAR
M4 ag – CHRM4 agonism in calcium assay; P08173; CHO-K1 hM4/Gqi5, Fluo-8 calcium fluorescence; vehicle 0%, full acetylcholine response 100%; activation, % at 3 µM; hit rate 0.14% among 360,000;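 active = activation above the run mean over all test wells plus 3 SD, cut at about 32% in these data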;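 also: peak over basal fluorescence ratio per well then scaled between controls; 0% = DMSO wells and 100% = acetylcholine at EC100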
CHRM4 antagonist – antagonists of human muscarinic M4 receptor (CHRM4); P08173; CHO-hM4 cells, ACh EC80, Fluo-8 calcium fluorescence; inhibition, % at 3 µM; hit rate 0.73% among 360,000;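 active = inhibition above its plate's cutoff, the mean inhibition of sample wells plus 3 SD, cut at about 27% in these data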;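 also: 0% = acetylcholine EC80 with DMSO and 100% = DMSO without agonist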
M5 PAM – potentiates acetylcholine response at human M5 receptor. activation, % at 3 µM. hit rate 0.3% among 360,000. CHO-K1 hM5, Fluo-8 calcium, ACh EC20 PAM; 0% = ACh EC20, 100% = ACh EC100. P08912;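 active = activation above the run cutoff, the mean activation of all test compounds plus 3 SD, cut at about 18% in these data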
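System: CHO-K1 hM5 cells. Reagent: acetylcholine, EC20 level. Compound dosing: single dose, 3 µM nominal final test concentration. Timing: Post-acetylcholine fluorescence recording 140 s. Detection: Fluo-8 calcium fluorescence. Read-out: % activation, ACh-normalized. Benchmarks: ACh EC20 and EC100 wells. Repeats: singlicate, one well per test compound.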
Numbers without * were called inactive.

SMILES	M5 ag	M5 antag	CHRM4 PAM	M4 ag	CHRM4 antagonist	M5 PAM
C#CCNC(=O)C[C@@H]1C[C@@]2(C(=O)OCC)CCC=C2N(Cc2ccco2)C1=O	1	1	28*	1	-10	3
CCCCS/C(=C(/C#N)C(N)=O)c1cc2c([nH]1)CCCC2	-7	7	-29	-2	34*	-16
CCOc1ccc(-c2nnc(-c3ccncc3)o2)cc1	-7	-14	25*	4	-15	42*
CCCCNc1c(-c2ccc(SC(C)CC)cc2)nc2ccccn12 (configuration not stated)	-1	25	-12	11	45*	-29
COc1cccc(CN2CCNC(=O)C2CC(=O)NCCn2ccc3ccccc32)c1OC (configuration not stated)	2	-1	6	1	2	3
CCCCCCN1C=CC(=C/C=C(\C#N)C(=O)OCC)C=C1	51*	34*	-21	253*	36*	-22
CN1CCN(CCC(=O)N2c3ccccc3Sc3ccc(Cl)cc32)CC1	-7	9	-20	0	21	-15
C[N+]1(C)CCC(OC(=O)C(O)(c2ccccc2)C2CCCC2)C1 (configuration not stated)	-2	98*	-16	0	99*	-19
CCn1c(SCc2ccc(Cl)cc2)nc2nc3c(cc2c1=O)CCCC3	-1	1	28*	-2	-3	-1
O=C(c1ccco1)N1CCN(C(=O)c2ccc(Br)o2)CC1	0	0	11	2	-7	-1
CCc1ccc2c(c1)NC(=O)C2(C)Cc1ccc(C(F)(F)F)o1 (configuration not stated)	1	4	6	1	-8	-6
COc1cccc(CNC(=O)CCC2CCCN(c3cc(C)nc(N)n3)C2)c1 (configuration not stated)	-5	12	-8	0	9	-6
C=CCCC(=O)N1C[C@@H](CO)[C@@H](NC)C[C@H]1c1ccccc1Br	-6	-6	8	0	-10	5
CN1CCCC(C)(C(=O)Nc2ccc3scnc3c2)C1 (configuration not stated)	0	6	-5	0	-8	-3
O=C(CCCn1nnnc1CN1CCOCC1)N1CCN(c2ccccc2F)CC1	-1	2	-1	1	5	0
O=C(CCN1C(=O)c2cccc3cccc(c23)C1=O)Nc1ccccc1	2	1	2	1	1	-2
O=C(COC(=O)/C=C/c1ccccc1)Nc1ccc2c(c1)OCCO2	-1	7	27*	0	-19	-3
N#CCC(=O)Nc1ccc(C(=O)NNC(=S)NC2CC2)cc1	-3	-18	25*	2	-8	10
NS(=O)(=O)c1cccc(NC(=O)c2cccc(Oc3ccccc3)c2)c1	-1	11	-7	0	11	-4
CCN(CC)c1ccc(C(=C2C=CC(=[N+](CC)CC)C=C2)c2ccccc2)cc1	30*	85*	-13	66*	99*	-46
CCC(=O)N1CCCc2cc(S(=O)(=O)N3CCN(c4ccccn4)CC3)ccc21	-6	8	0	6	-5	33*
O=c1c2ccccc2nc2n1CCS2	-4	4	3	0	7	-6
CN1CCN(C2=Cc3ccccc3Sc3cc(F)c(Cl)cc32)CC1	-12	15	-19	4	29*	-29
CN1C(=O)c2ccc(N3CCCC3)cc2C1=O	5	4	-9	8	-4	-6
